# Screening data deposited in PubChem BioAssay by several laboratories.
# In the library only some 1% were active in any assay of this set; here they are far more common.
# Xi reactivation – activators of X-chromosome reactivation in mouse fibroblasts. 360,000 compounds, 0.055% hits. activation, % at 7.58 µM. XiGFP mouse fibroblasts, % GFP-positive cells imaging, 3 d; cells co-treated with 5-aza-dC sensitizer; scaled so ellipticine positive control = 100%;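 active = mean normalized replicate activation at least 10% and every replicate at or above 10%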;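 also: 0% = median of on-plate neutral control wells and 100% = ellipticine 6 µM median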
#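 Assay system: SV40-immortalized XiGFP fibroblast cells, line 68-5-11; buffer or medium: DMEM plus 5-aza-dC sensitizer; compound: one concentration, pinned; timing: compounds 3 days, fix/stain 15 min at room temperature; benchmarks: positive control ellipticine, 6 µM final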
# INS-1E GSIS act – primary screen for activators of insulin secretion dependent on glucose, INS-1E cells, GLuc reporter luminescence; AID 743287; activation, % at 16.6 µM; 370,000 compounds, 0.61% hits; INS-1E GLuc reporter insulin secretion, 2-3 h;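 active = lowest replicate activation of at least 40%, so every replicate reaches that level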;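 also: 0% = median of neutral control wells and 100% = median of IBMX positive control wells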
# CaV13 FRET inh – Disruptors of the CACNA1D IQ motif to Ca2+-dependent inactivation inhibitor domain association, primary screening, Förster resonance energy transfer in intact living …. HEK cells, CFP/YFP FRET ICDI-IQ, plate reader, 10 min; percent FRET-ratio fall versus neutral wells. inhibition, % at 12.3 µM. 340,000 compounds, 0.098% hits. AID 743397;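 active = mean replicate inhibition of at least 30% and at least 1% of replicates passing that level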;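 also: 0% = median of the neutral control wells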
# FXN GAA850 act – frataxin GAA850 promoter activation; HEK293 lucGAA850 FXN promoter luciferase reporter, 24 h; percent of 10 µM SAHA response; activation, % at 6 µM; 360,000 compounds, 0.56% hits;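 active = activation above the average of all compounds screened plus 3 SD, cutoff fixed separately per campaign, cut at about 7.5% in these data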;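 also: 0% = DMSO wells and 100% = 10 µM SAHA wells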
# GAA30 FXN cntr – GAA30 FXN promoter activation counter-screen | shares compounds with FXN GAA850 act | HEK293 lucGAA30 FXN promoter luciferase, 24 h; DMSO = 0%, 5 µM ipriflavone = 100% | activation, % at 6 µM | 1,900 compounds, 66% hits;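 active = mean activation above the mean of solvent-only control wells plus 3 SD, cut at about 22% in these data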;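 also: counterscreen of GAA850 promoter hits where activity marks nonselective or luminescence artifacts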
# FXN GAA850 conf – GAA850 FXN promoter activation confirmation; shares compounds with FXN GAA850 act; HEK293 lucGAA850 FXN promoter luciferase reporter, 24 h; 100% = activation by SAHA; activation, % at 6 µM; 1,900 compounds, 86% hits; AID 588351;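 active = mean activation above a set limit taken from the primary screen, cut at about 8% in these data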;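 also: 0% = DMSO wells and 100% = 10 µM SAHA wells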
# * hit, by the source's call; · = no result given.
SMILES,Xi reactivation,INS-1E GSIS act,CaV13 FRET inh,FXN GAA850 act,GAA30 FXN cntr,FXN GAA850 conf
CC(C)Cc1cc(-c2ccco2)c(C#N)c(N)n1,·,·,·,8.2*,15.1,18.4*
CCOc1nc(C)ccc1-c1noc(-c2ccco2)n1,·,0.9,-6.9,7.7*,53.4*,18.1*
C=CC(=O)Oc1ccc(N2Cc3ccccc3C2=O)cc1,·,·,·,8.0*,31.9*,4.5
Cc1[nH]c2ccccc2c1SCc1ccccc1,-0.1,·,8.9,15.4*,12.8,7.3
COc1ccc2c3c(n(C)c2c1)[C@@H](CO)N(C(=O)Nc1ccc(F)cc1)CC31CCN(S(=O)(=O)c2cccs2)CC1,-0.1,11.0,·,·,·,·
Cc1ccc(O)c(NC(=O)c2cc(-c3cccs3)on2)c1,0.4,2.6,-7.3,9.9*,86.9*,47.1*
O=C(NCCN1CCOCC1)c1cc2sccc2n1Cc1ccc(F)cc1,·,-2.6,-6.9,8.8*,10.3,8.3*
Nc1cccc2c1C(=O)N(CCOc1ccc(F)cc1)C2=O,0.2,-8.6,-13.4,8.1*,105.6*,26.3*
CCc1ccc(O)c(-c2cc(C(=O)Nc3cccnc3)[nH]n2)c1,-0.1,-10.2,-5.7,7.8*,97.0*,30.5*
[O-]/[N+](=C\c1ccccc1)c1ccccc1,0.7,0.6,-9.7,3.1,·,·
O/N=C/c1cccc[n+]1CCCCCC[n+]1ccccc1/C=N/O,0.0,14.4,3.9,1.5,·,·
C[C@@H]1CN([C@@H](C)CO)C(=O)c2cccc(NC(=O)NC3CCCCC3)c2O[C@H]1CN(C)S(C)(=O)=O,0.5,8.1,·,·,·,·
CCCNC(=O)N1[C@@H]2c3ccc(-c4ccccc4OC)c(=O)n3C[C@H]1[C@H](CO)[C@H]2C(=O)NCC,-0.1,14.7,·,·,·,·
Cc1cc2nc(N)sc2cc1C,·,·,-6.6,8.4*,108.8*,26.5*
Cc1ccc2c(c1)N(C(=O)CCC(=O)NCCN1CCOCC1)CC(C)O2 (configuration not stated),-0.1,2.3,-5.6,0.7,·,·
COCCNC(=O)C[C@@H]1CC[C@H]2[C@H](COc3ccc(NC(=O)c4cnccn4)cc3C(=O)N2C)O1,0.1,3.5,·,·,·,·
CCCCNC(=O)c1cc(-c2ccc(F)cc2)on1,·,·,-5.9,31.5*,166.5*,79.4*
O=C(Nc1ccccc1Cl)c1ccccc1CC(O)(c1ccccc1)c1ccccc1,0.1,5.5,-7.1,14.2*,8.6,12.0*
Cc1cc(NC(=O)C(C)SCC(=O)Nc2cc(C(F)(F)F)ccc2N2CCOCC2)no1 (configuration not stated),0.1,-26.4,-6.1,8.8*,26.2*,12.8*
O=C(N/N=C/c1ccccn1)c1cc(C2CC2)nc2ccccc12,·,·,·,0.7,·,·
CO[C@@H]1CC[C@@H]2CCOc3c(C#N)cccc3C(=O)N(C)[C@H](C)C(=O)N(C)C[C@@H]1O2,0.0,1.0,·,·,·,·
O=C(NCCCN1CCOCC1)c1cc(-c2ccccc2)on1,·,-3.1,-6.8,17.0*,100.8*,55.6*
CO[C@@H]1CN(C)C(=O)c2ccc(NC(C)=O)cc2OC[C@H](C)N(Cc2ccccn2)C[C@H]1C,0.7,15.6,·,·,·,·
O=C(C=Cc1ccccc1)CC(c1ccccc1)N1CCOCC1 (configuration not stated),2.1,-29.1,-6.9,7.8*,36.4*,39.9*
Cc1c(C=O)c2cc(OCc3ccccc3)ccc2n1C,0.3,-9.4,-20.4,7.7*,105.3*,32.3*
SMILES,Xi reactivation,INS-1E GSIS act,CaV13 FRET inh,FXN GAA850 act,GAA30 FXN cntr,FXN GAA850 conf
Cc1noc(C)c1S(=O)(=O)Nc1ccc2c(c1)C(=O)N([C@H](C)CO)C[C@@H](C)[C@@H](CN(C)C(=O)CCCN(C)C)OCCCC[C@H](C)O2,0.2,20.1,·,·,·,·
O=C(NCC1OCCc2ccccc21)c1ccc(NC(=O)c2ccccc2Cl)cc1 (configuration not stated),·,-9.8,-12.5,0.2,·,·
CCN(CC)c1nc2c(c(=O)[nH]c(=O)n2C)n1Cc1ccccc1,0.0,38.4,-6.5,0.6,·,·
O=C(NC1CCCCC1)C(=O)c1c[nH]c2ccccc12,0.0,-8.8,-5.9,8.3*,84.9*,27.7*
O=[N+]([O-])c1ccc(N/N=C/c2cccc(O)c2O)c(S(=O)(=O)N2CCOCC2)c1,1.7,-5.4,-13.2,5.2,·,·
C=C(C)CSc1nncn1/N=C/c1ccc(OC)cc1,·,14.4,-2.3,11.2*,102.0*,33.5*
CC1CCc2c(sc(NC(=O)c3noc4c3CCCC4)c2C(N)=O)C1 (configuration not stated),0.3,12.1,-5.0,7.8*,102.4*,29.3*
Cc1ccc(Cn2c(/C=C/c3ccco3)nc3ccccc32)cc1,0.0,-14.5,-5.5,8.0*,108.8*,43.8*
CCCNC(=O)N(C)C[C@@H]1Oc2ncc(-c3ccncc3)cc2C(=O)N([C@H](C)CO)C[C@H]1C,-1.1,19.8,·,·,·,·
O=C(COC(=O)Cn1cnc2ccccc21)Nc1ccc2c(c1)C(=O)c1ccccc1C2=O,0.3,6.6,-4.6,8.7*,108.0*,46.2*
CC[C@]12c3[nH]c4ccc(OC)cc4c3CCN1C(=O)C(CC(=O)NCC13CC4CC(CC(C4)C1)C3)C[C@@H]2C(=O)N1CCN(C(=O)C2CC2)CC1 (some centres not stated),-0.1,·,-9.9,14.9*,23.1*,15.1*
Cc1cccc(-c2ccc([C@H]3[C@@H](CO)N4C(=O)CN(C(=O)c5cccnc5)C[C@H]34)cc2)c1,0.0,-2.9,·,·,·,·
O=C(NC(=S)NC1CCCCCC1)c1cncc(Br)c1,0.0,-16.7,-5.3,8.3*,95.0*,32.7*
COc1ccc(/C=C2\SC(N3CCCCC3)=NC2=O)cc1OC,0.1,66.0*,-20.0,9.5*,29.3*,20.8*
C[C@H]1CN([C@@H](C)CO)C(=O)Cc2cc(NS(=O)(=O)c3ccccc3)ccc2O[C@@H]1CN(C)Cc1ccc(C(=O)O)cc1,0.0,10.4,·,·,·,·
COc1cc(/C=C/C(=O)O)ccc1O,·,·,·,16.1*,3.2,7.1
COc1ccc(CN2C(=O)c3ccccc3C2C(=O)NCC2CCCO2)c(OC)c1 (configuration not stated),·,-5.6,·,-0.2,·,·
O=C(NCCN1CCOCC1)c1cc(-c2ccccc2)on1,·,-1.7,-4.3,17.4*,98.6*,42.1*
CCCc1cc2c(O)ccc(O)c2c(=O)o1,0.6,7.3,-2.8,·,·,·
C[C@@H]1CCCCO[C@@H](CN(C)C(=O)NC2CCCCC2)[C@@H](C)CN([C@@H](C)CO)C(=O)c2cc(NS(=O)(=O)c3ccc(F)cc3)ccc2O1,-0.1,-27.6,·,·,·,·
Cc1ccc2cc(CN(CC3CCCO3)C(=O)c3cccs3)c(=O)[nH]c2c1 (configuration not stated),-0.1,-7.0,-3.1,-0.3,·,·
O=C(Nc1cccc(Cl)c1)C1=Cc2cc(Cl)ccc2OC1,·,·,·,-0.8,·,·
